Results reported in ChEMBL document CHEMBL4689842, “EUbOPEN Chemogenomics Library wave 1” (2021).

Test system: Fibroblast
Experiment: Multiplex assay against human fibroblast
Format: toxicity, cell-based
Method in brief: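 Imaging took place on a CQ1 microscope at 37°C and 5% CO2 once compound had been added to live cells stained at seeding with Hoechst33342, BioTracker Green Microtubule Cytoskeleton Dye, MitoTracker Red and Annexin V Alexa Fluor 680. CellPathfinder machine-learning gating classed cells as Hoechst high-intensity objects or normal cells, classed normal cells as having healthy, pyknosed or fragmented nuclei, and classed pyknosed cells as mitotic or apoptotic. Tubulin, mitochondrial-mass and membrane-permeability phenotypes are per cents of the healthy-nucleus cells.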

[1] = 12 h, 1 µM, compound concentration 1 uM, replicate 1
[2] = 12 h, 1 µM, compound concentration 1 uM, replicate 2
[3] = 12 h, 10 µM, compound concentration 10 uM, replicate 1
[4] = 12 h, 10 µM, compound concentration 10 uM, replicate 2
[5] = 24 h, 1 µM, compound concentration 1 uM, replicate 1
[6] = 24 h, 1 µM, compound concentration 1 uM, replicate 2
[7] = 24 h, 10 µM, compound concentration 10 uM, replicate 1
[8] = 24 h, 10 µM, compound concentration 10 uM, replicate 2
[9] = 48 h, 1 µM, compound concentration 1 uM, replicate 1
[10] = 48 h, 1 µM, compound concentration 1 uM, replicate 2
[11] = 48 h, 10 µM, compound concentration 10 uM, replicate 1
[12] = 48 h, 10 µM, compound concentration 10 uM, replicate 2

Structure (SMILES): CC(=O)c1cc(-c2cc(C(=O)NC3CC3)ccc2C)c2ncccn12
- Population Apoptotic (%) [1]: 68%
- Population Fragmented Nuclei (%) [1]: 28%
- Population Healthy Nuclei (%) [1]: 35%
- Population Hoechst High Intensity Objects (%) [1]: 16%
- Population Membrane Permeable-Phenotype (%) [1]: 42%
- Population Mitochondria Different-Phenotype (%) [1]: 3%
- Population Mitotic Cells (%) [1]: 31%
- Population Normal (%) [1]: 83%
- Population Pyknosed Nuclei (%) [1]: 36%
- Population Tubulin-Different-Phenotype (%) [1]: 42%
- Total Cell Count [1]: 96
- Population Apoptotic (%) [2]: 66%
- Population Fragmented Nuclei (%) [2]: 8%
- Population Healthy Nuclei (%) [2]: 85%
- Population Hoechst High Intensity Objects (%) [2]: 7%
- Population Membrane Permeable-Phenotype (%) [2]: 2%
- Population Mitochondria Different-Phenotype (%) [2]: 7%
- Population Mitotic Cells (%) [2]: 33%
- Population Normal (%) [2]: 92%
- Population Pyknosed Nuclei (%) [2]: 6%
- Population Tubulin-Different-Phenotype (%) [2]: 19%
- Total Cell Count [2]: 73
- Population Apoptotic (%) [3]: 60%
- Population Fragmented Nuclei (%) [3]: 20%
- Population Healthy Nuclei (%) [3]: 40%
- Population Hoechst High Intensity Objects (%) [3]: 25%
- Population Membrane Permeable-Phenotype (%) [3]: 30%
- Population Mitochondria Different-Phenotype (%) [3]: 23%
- Population Mitotic Cells (%) [3]: 39%
- Population Normal (%) [3]: 75%
- Population Pyknosed Nuclei (%) [3]: 39%
- Population Tubulin-Different-Phenotype (%) [3]: 50%
- Total Cell Count [3]: 140
- Population Fragmented Nuclei (%) [4]: 11%
- Population Healthy Nuclei (%) [4]: 84%
- Population Hoechst High Intensity Objects (%) [4]: 4%
- Population Membrane Permeable-Phenotype (%) [4]: 3%
- Population Mitochondria Different-Phenotype (%) [4]: 8%
- Population Mitotic Cells (%) [4]: 40%
- Population Normal (%) [4]: 95%
- Population Pyknosed Nuclei (%) [4]: 5%
- Population Tubulin-Different-Phenotype (%) [4]: 17%
- Total Cell Count [4]: 52
- Population Apoptotic (%) [5]: 66%
- Population Fragmented Nuclei (%) [5]: 25%
- Population Healthy Nuclei (%) [5]: 45%
- Population Hoechst High Intensity Objects (%) [5]: 15%
- Population Membrane Permeable-Phenotype (%) [5]: 51%
- Population Mitochondria Different-Phenotype (%) [5]: 7%
- Population Mitotic Cells (%) [5]: 33%
- Population Normal (%) [5]: 84%
- Population Pyknosed Nuclei (%) [5]: 29%
- Population Tubulin-Different-Phenotype (%) [5]: 43%
- Total Cell Count [5]: 108
- Population Apoptotic (%) [6]: 0%
- Population Fragmented Nuclei (%) [6]: 3%
- Population Healthy Nuclei (%) [6]: 91%
- Population Hoechst High Intensity Objects (%) [6]: 4%
- Population Membrane Permeable-Phenotype (%) [6]: 3%
- Population Mitochondria Different-Phenotype (%) [6]: 9%
- Population Mitotic Cells (%) [6]: 100%
- Population Normal (%) [6]: 95%
- Population Pyknosed Nuclei (%) [6]: 5%
- Population Tubulin-Different-Phenotype (%) [6]: 12%
- Total Cell Count [6]: 70
- Population Apoptotic (%) [7]: 57%
- Population Fragmented Nuclei (%) [7]: 21%
- Population Healthy Nuclei (%) [7]: 47%
- Population Hoechst High Intensity Objects (%) [7]: 15%
- Population Membrane Permeable-Phenotype (%) [7]: 24%
- Population Mitochondria Different-Phenotype (%) [7]: 9%
- Population Mitotic Cells (%) [7]: 42%
- Population Normal (%) [7]: 84%
- Population Pyknosed Nuclei (%) [7]: 31%
- Population Tubulin-Different-Phenotype (%) [7]: 65%
- Total Cell Count [7]: 151
- Population Apoptotic (%) [8]: 48%
- Population Fragmented Nuclei (%) [8]: 11%
- Population Healthy Nuclei (%) [8]: 63%
- Population Hoechst High Intensity Objects (%) [8]: 2%
- Population Membrane Permeable-Phenotype (%) [8]: 8%
- Population Mitochondria Different-Phenotype (%) [8]: 12%
- Population Mitotic Cells (%) [8]: 51%
- Population Normal (%) [8]: 97%
- Population Pyknosed Nuclei (%) [8]: 24%
- Population Tubulin-Different-Phenotype (%) [8]: 18%
- Total Cell Count [8]: 62
- Population Apoptotic (%) [9]: 42%
- Population Fragmented Nuclei (%) [9]: 40%
- Population Healthy Nuclei (%) [9]: 46%
- Population Hoechst High Intensity Objects (%) [9]: 10%
- Population Membrane Permeable-Phenotype (%) [9]: 34%
- Population Mitochondria Different-Phenotype (%) [9]: 2%
- Population Mitotic Cells (%) [9]: 57%
- Population Normal (%) [9]: 89%
- Population Pyknosed Nuclei (%) [9]: 13%
- Population Tubulin-Different-Phenotype (%) [9]: 20%
- Total Cell Count [9]: 119
- Population Apoptotic (%) [10]: 33%
- Population Fragmented Nuclei (%) [10]: 30%
- Population Healthy Nuclei (%) [10]: 66%
- Population Hoechst High Intensity Objects (%) [10]: 7%
- Population Membrane Permeable-Phenotype (%) [10]: 12%
- Population Mitochondria Different-Phenotype (%) [10]: 1%
- Population Mitotic Cells (%) [10]: 66%
- Population Normal (%) [10]: 92%
- Population Pyknosed Nuclei (%) [10]: 3%
- Population Tubulin-Different-Phenotype (%) [10]: 32%
- Total Cell Count [10]: 101
- Population Apoptotic (%) [11]: 52%
- Population Fragmented Nuclei (%) [11]: 30%
- Population Healthy Nuclei (%) [11]: 51%
- Population Hoechst High Intensity Objects (%) [11]: 17%
- Population Membrane Permeable-Phenotype (%) [11]: 27%
- Population Mitochondria Different-Phenotype (%) [11]: 6%
- Population Mitotic Cells (%) [11]: 47%
- Population Normal (%) [11]: 82%
- Population Pyknosed Nuclei (%) [11]: 17%
- Population Tubulin-Different-Phenotype (%) [11]: 45%
- Total Cell Count [11]: 145
- Population Apoptotic (%) [12]: 75%
- Population Fragmented Nuclei (%) [12]: 26%
- Population Healthy Nuclei (%) [12]: 69%
- Population Hoechst High Intensity Objects (%) [12]: 9%
- Population Membrane Permeable-Phenotype (%) [12]: 16%
- Population Mitochondria Different-Phenotype (%) [12]: 8%
- Population Mitotic Cells (%) [12]: 25%
- Population Normal (%) [12]: 90%
- Population Pyknosed Nuclei (%) [12]: 4%
- Population Tubulin-Different-Phenotype (%) [12]: 35%
- Total Cell Count [12]: 107
